Source: ChEMBL document CHEMBL1687785, “ampG gene of Pseudomonas aeruginosa and its role in β-lactamase expression” (2010)

Experiments:
[1] = target: Beta-lactamase (Pseudomonas aeruginosa (strain ATCC 15692 / PAO1 / 1C / PRS 101 / LMG12228)) (UniProt P24735); assay: Activity of ampG deficient Pseudomonas aeruginosa PAK AmpC at 50 ug/ml assessed as nitrocefin substrate hydrolysis per mg of protein after 2 hrs by UV spectrophotometry
Outline: (§1)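 P. aeruginosa cells induced 2 h with […] cefoxitin. Crude sonicated extracts assayed by UV spectrophotometry with 100 μM nitrocefin substrate. Specific activity is nmol nitrocefin hydrolyzed per min per mg protein at 30°C, with protein by BCA against BSA standard. Triplicate inductions, averaged.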

[2] = target: Beta-lactamase (Pseudomonas aeruginosa (strain ATCC 15692 / PAO1 / 1C / PRS 101 / LMG12228)) (UniProt P24735); assay: Activity of ampG deficient Pseudomonas aeruginosa PAK AmpC harboring pZY0908 conferring resistance to gentamycin at 50 ug/ml assessed as nitrocefin substrate hydrolysis per mg of protein after 2 hrs by UV spectrophotometry; outline: as §1
[3] = target: Beta-lactamase (Pseudomonas aeruginosa (strain ATCC 15692 / PAO1 / 1C / PRS 101 / LMG12228)) (UniProt P24735); assay: Activity of ampG deficient Pseudomonas aeruginosa PAO1 AmpC at 50 ug/ml assessed as nitrocefin substrate hydrolysis per mg of protein after 2 hrs by UV spectrophotometry; outline: as §1
[4] = target: Beta-lactamase (Pseudomonas aeruginosa (strain ATCC 15692 / PAO1 / 1C / PRS 101 / LMG12228)) (UniProt P24735); assay: Activity of ampD, […], ampDh2 deficient Pseudomonas aeruginosa PAO1 AmpC at 50 ug/ml assessed as nitrocefin substrate hydrolysis per mg of protein after 2 hrs by UV spectrophotometry; outline: as §1
[5] = target: Beta-lactamase (Pseudomonas aeruginosa (strain ATCC 15692 / PAO1 / 1C / PRS 101 / LMG12228)) (UniProt P24735); assay: Activity of Pseudomonas aeruginosa PAO1 AmpC at 50 ug/ml assessed as nitrocefin substrate hydrolysis per mg of protein after 2 hrs by UV spectrophotometry; outline: as §1
[6] = target: Beta-lactamase (Pseudomonas aeruginosa (strain ATCC 15692 / PAO1 / 1C / PRS 101 / LMG12228)) (UniProt P24735); assay: Activity of Pseudomonas aeruginosa PAK AmpC at 50 ug/ml assessed as nitrocefin substrate hydrolysis per mg of protein after 2 hrs by UV spectrophotometry; outline: as §1
[7] = target: Beta-lactamase (Pseudomonas aeruginosa (strain ATCC 15692 / PAO1 / 1C / PRS 101 / LMG12228)) (UniProt P24735); assay: Activity of ampG deficient Pseudomonas aeruginosa PAK AmpC harboring pZY0901 conferring resistance to gentamycin at 50 ug/ml assessed as nitrocefin substrate hydrolysis per mg of protein after 2 hrs by UV spectrophotometry; outline: as §1
[8] = target: Beta-lactamase (Pseudomonas aeruginosa (strain ATCC 15692 / PAO1 / 1C / PRS 101 / LMG12228)) (UniProt P24735); assay: Activity of ampD, ampDh2, ampDh3 and ampG deficient Pseudomonas aeruginosa PAO1 AmpC at 50 ug/ml assessed as nitrocefin substrate hydrolysis per mg of protein after 2 hrs by UV spectrophotometry; outline: as §1
[9] = target: Beta-lactamase (Pseudomonas aeruginosa (strain ATCC 15692 / PAO1 / 1C / PRS 101 / LMG12228)) (UniProt P24735); assay: Activity of ampD, ampDh2, ampDh3 and ampG deficient Pseudomonas aeruginosa PAO1 AmpC harboring pZY0901 conferring resistance to gentamycin at 50 ug/ml assessed as nitrocefin substrate hydrolysis per mg of protein after 2 hrs by UV spectrophotometry; outline: as §1
[10] = target: Beta-lactamase (Pseudomonas aeruginosa (strain ATCC 15692 / PAO1 / 1C / PRS 101 / LMG12228)) (UniProt P24735); assay: Activity of Pseudomonas aeruginosa PAO1 AmpC assessed as nitrocefin hydrolyzed per mg of protein at 1 ug/ml by UV spectrophotometry
Outline: (§2)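 P. aeruginosa cells induced 2 h with cefoxitin (1, 10 or 25 μg/ml; uninduced control). Crude extracts prepared by sonication. β-Lactamase measured by UV spectrophotometry with 100 μM nitrocefin as substrate. Specific activity given as nmol nitrocefin hydrolyzed per min per mg protein at 30°C, with protein by BCA against BSA standard. Triplicate inductions, averaged.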

[11] = target: Beta-lactamase (Pseudomonas aeruginosa (strain ATCC 15692 / PAO1 / 1C / PRS 101 / LMG12228)) (UniProt P24735); assay: Activity of Pseudomonas aeruginosa PAO1 AmpC assessed as nitrocefin hydrolyzed per mg of protein at 10 ug/ml by UV spectrophotometry; outline: as §2
[12] = target: Beta-lactamase (Pseudomonas aeruginosa (strain ATCC 15692 / PAO1 / 1C / PRS 101 / LMG12228)) (UniProt P24735); assay: Activity of Pseudomonas aeruginosa PAO1 AmpC assessed as nitrocefin hydrolyzed per mg of protein at 25 ug/ml by UV spectrophotometry; outline: as §2
[13] = target: Beta-lactamase (Pseudomonas aeruginosa (strain ATCC 15692 / PAO1 / 1C / PRS 101 / LMG12228)) (UniProt P24735); assay: Activity of Pseudomonas aeruginosa PAK AmpC assessed as nitrocefin hydrolyzed per mg of protein at 1 ug/ml by UV spectrophotometry; outline: as §2
[14] = target: Beta-lactamase (Pseudomonas aeruginosa (strain ATCC 15692 / PAO1 / 1C / PRS 101 / LMG12228)) (UniProt P24735); assay: Activity of Pseudomonas aeruginosa PAK AmpC assessed as nitrocefin hydrolyzed per mg of protein at 10 ug/ml by UV spectrophotometry; outline: as §2
[15] = target: Beta-lactamase (Pseudomonas aeruginosa (strain ATCC 15692 / PAO1 / 1C / PRS 101 / LMG12228)) (UniProt P24735); assay: Activity of Pseudomonas aeruginosa PAK AmpC assessed as nitrocefin hydrolyzed per mg of protein at 25 ug/ml by UV spectrophotometry; outline: as §2
[16] = target: Beta-lactamase (Pseudomonas aeruginosa (strain ATCC 15692 / PAO1 / 1C / PRS 101 / LMG12228)) (UniProt P24735); assay: Activity of ampD, […], ampDh2 deficient Pseudomonas aeruginosa PAO1 AmpC assessed as nitrocefin hydrolyzed per mg of protein at 1 ug/ml by UV spectrophotometry; outline: as §2
[17] = target: Beta-lactamase (Pseudomonas aeruginosa (strain ATCC 15692 / PAO1 / 1C / PRS 101 / LMG12228)) (UniProt P24735); assay: Activity of ampD, […], ampDh2 deficient Pseudomonas aeruginosa PAO1 AmpC assessed as nitrocefin hydrolyzed per mg of protein at 10 ug/ml by UV spectrophotometry; outline: as §2
[18] = target: Beta-lactamase (Pseudomonas aeruginosa (strain ATCC 15692 / PAO1 / 1C / PRS 101 / LMG12228)) (UniProt P24735); assay: Activity of ampD, […], ampDh2 deficient Pseudomonas aeruginosa PAO1 AmpC assessed as nitrocefin hydrolyzed per mg of protein at 25 ug/ml by UV spectrophotometry; outline: as §2
[19] = target: Beta-lactamase (Pseudomonas aeruginosa (strain ATCC 15692 / PAO1 / 1C / PRS 101 / LMG12228)) (UniProt P24735); assay: Activity of ampG deficient Pseudomonas aeruginosa PAO1 AmpC assessed as nitrocefin hydrolyzed per mg of protein at 1 ug/ml by UV spectrophotometry; outline: as §2
[20] = target: Beta-lactamase (Pseudomonas aeruginosa (strain ATCC 15692 / PAO1 / 1C / PRS 101 / LMG12228)) (UniProt P24735); assay: Activity of ampG deficient Pseudomonas aeruginosa PAO1 AmpC assessed as nitrocefin hydrolyzed per mg of protein at 10 ug/ml by UV spectrophotometry; outline: as §2
[21] = target: Beta-lactamase (Pseudomonas aeruginosa (strain ATCC 15692 / PAO1 / 1C / PRS 101 / LMG12228)) (UniProt P24735); assay: Activity of ampG deficient Pseudomonas aeruginosa PAO1 AmpC assessed as nitrocefin hydrolyzed per mg of protein at 25 ug/ml by UV spectrophotometry; outline: as §2
[22] = target: Beta-lactamase (Pseudomonas aeruginosa (strain ATCC 15692 / PAO1 / 1C / PRS 101 / LMG12228)) (UniProt P24735); assay: Activity of ampD, […], ampDh2 and ampG deficient Pseudomonas aeruginosa PAO1 AmpC assessed as nitrocefin hydrolyzed per mg of protein at 25 ug/ml by UV spectrophotometry; outline: as §2
[23] = target: Beta-lactamase (Pseudomonas aeruginosa (strain ATCC 15692 / PAO1 / 1C / PRS 101 / LMG12228)) (UniProt P24735); assay: Activity of ampD, […], ampDh2 and ampG deficient Pseudomonas aeruginosa PAO1 AmpC assessed as nitrocefin hydrolyzed per mg of protein at 10 ug/ml by UV spectrophotometry; outline: as §2
[24] = target: Beta-lactamase (Pseudomonas aeruginosa (strain ATCC 15692 / PAO1 / 1C / PRS 101 / LMG12228)) (UniProt P24735); assay: Activity of ampD, […], ampDh2 and ampG deficient Pseudomonas aeruginosa PAO1 AmpC assessed as nitrocefin hydrolyzed per mg of protein at 1 ug/ml by UV spectrophotometry; outline: as §2
[25] = target: Beta-lactamase (Pseudomonas aeruginosa (strain ATCC 15692 / PAO1 / 1C / PRS 101 / LMG12228)) (UniProt P24735); assay: Activity of ampG deficient Pseudomonas aeruginosa PAK AmpC assessed as nitrocefin hydrolyzed per mg of protein at 25 ug/ml by UV spectrophotometry; outline: as §2
[26] = target: Beta-lactamase (Pseudomonas aeruginosa (strain ATCC 15692 / PAO1 / 1C / PRS 101 / LMG12228)) (UniProt P24735); assay: Activity of ampG deficient Pseudomonas aeruginosa PAK AmpC assessed as nitrocefin hydrolyzed per mg of protein at 10 ug/ml by UV spectrophotometry; outline: as §2
[27] = target: Beta-lactamase (Pseudomonas aeruginosa (strain ATCC 15692 / PAO1 / 1C / PRS 101 / LMG12228)) (UniProt P24735); assay: Activity of ampG deficient Pseudomonas aeruginosa PAK AmpC assessed as nitrocefin hydrolyzed per mg of protein at 1 ug/ml by UV spectrophotometry; outline: as §2
[28] = target: Beta-lactamase AmpC (Enterobacter cloacae) (UniProt P05364); assay: Activity of kanamycin resistant Escherichia coli SNO301-1 AmpC harboring pEC1C carrying ampC, ampR from Enterobacter cloacae at 50 ug/ml assessed as nitrocefin substrate hydrolysis per mg of protein after 2 hrs by UV spectrophotometry
Sequence of Beta-lactamase AmpC (Enterobacter cloacae) (P05364 whole entry, looked up): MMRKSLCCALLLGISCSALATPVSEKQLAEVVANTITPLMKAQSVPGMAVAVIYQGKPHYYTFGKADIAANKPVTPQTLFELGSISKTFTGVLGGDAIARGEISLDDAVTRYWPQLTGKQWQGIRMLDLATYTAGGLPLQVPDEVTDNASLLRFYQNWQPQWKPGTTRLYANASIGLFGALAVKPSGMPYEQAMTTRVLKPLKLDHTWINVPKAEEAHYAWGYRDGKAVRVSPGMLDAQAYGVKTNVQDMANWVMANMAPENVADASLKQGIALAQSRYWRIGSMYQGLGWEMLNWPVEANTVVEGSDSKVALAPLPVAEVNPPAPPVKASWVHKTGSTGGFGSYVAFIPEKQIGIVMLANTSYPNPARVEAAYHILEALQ

[29] = target: Beta-lactamase AmpC (Enterobacter cloacae) (UniProt P05364); assay: Activity of gentamycin resistant Escherichia coli SNO301-1 AmpC harboring pEC1C carrying ampC, ampR from Enterobacter cloacae at 50 ug/ml assessed as nitrocefin substrate hydrolysis per mg of protein after 2 hrs by UV spectrophotometry
[30] = target: Beta-lactamase AmpC (Enterobacter cloacae) (UniProt P05364); assay: Activity of tetracycline resistant Escherichia coli SNO301-1 AmpC harboring pEC1C carrying ampC, ampR from Enterobacter cloacae at 50 ug/ml assessed as nitrocefin substrate hydrolysis per mg of protein after 2 hrs by UV spectrophotometry

Sequence of Beta-lactamase (Pseudomonas aeruginosa (strain ATCC 15692 / PAO1 / 1C / PRS 101 / LMG12228)) (P24735 27-397 limits assumed): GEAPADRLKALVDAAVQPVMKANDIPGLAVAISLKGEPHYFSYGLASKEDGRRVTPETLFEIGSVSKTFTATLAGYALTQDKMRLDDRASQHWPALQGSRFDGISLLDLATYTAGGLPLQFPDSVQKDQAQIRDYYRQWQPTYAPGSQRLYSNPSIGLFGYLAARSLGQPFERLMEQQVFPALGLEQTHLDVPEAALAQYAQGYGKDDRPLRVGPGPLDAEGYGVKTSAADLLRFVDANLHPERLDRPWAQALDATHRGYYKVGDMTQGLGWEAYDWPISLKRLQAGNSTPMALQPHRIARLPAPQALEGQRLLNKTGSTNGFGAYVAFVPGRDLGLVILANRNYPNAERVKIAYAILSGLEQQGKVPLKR

Q: How did the Activity [1] turn out when `CO[C@@]1(NC(=O)Cc2cccs2)C(=O)N2C(C(=O)O)=C(COC(N)=O)CS[C@@H]21` was run?
A: 0 nmol/min

Q: And the Activity [2]?
A: 1300 nmol/min

Q: What about the Activity [3] of the same molecule?
A: 0 nmol/min

Q: What about the Activity [4] of the same molecule?
A: 3440 nmol/min

Q: And the Activity [5]?
A: 879 nmol/min

Q: And the Activity [6]?
A: 1220 nmol/min

Q: And the Activity [7]?
A: 2570 nmol/min

Q: And the Activity [8]?
A: 0 nmol/min

Q: And the Activity [9]?
A: 8130 nmol/min

Q: And the Activity [10]?
A: 36 nmol/min

Q: What about the Activity [11] of the same molecule?
A: 165 nmol/min

Q: What about the Activity [12] of the same molecule?
A: 372 nmol/min

Q: What about the Activity [13] of the same molecule?
A: 152 nmol/min

Q: What about the Activity [14] of the same molecule?
A: 747 nmol/min

Q: And the Activity [15]?
A: 1070 nmol/min

Q: And the Activity [16]?
A: 2980 nmol/min

Q: What about the Activity [17] of the same molecule?
A: 3010 nmol/min

Q: What about the Activity [18] of the same molecule?
A: 3020 nmol/min

Q: What about the Activity [19] of the same molecule?
A: 3 nmol/min

Q: What about the Activity [20] of the same molecule?
A: 10 nmol/min

Q: What about the Activity [21] of the same molecule?
A: 0 nmol/min

Q: What about the Activity [22] of the same molecule?
A: 0 nmol/min

Q: What about the Activity [23] of the same molecule?
A: 8 nmol/min

Q: And the Activity [24]?
A: 4 nmol/min

Q: What about the Activity [25] of the same molecule?
A: 0 nmol/min

Q: And the Activity [26]?
A: 5 nmol/min

Q: What about the Activity [27] of the same molecule?
A: 2 nmol/min

Q: What about the Activity [28] of the same molecule?
A: 3600 nmol/min

Q: What about the Activity [29] of the same molecule?
A: 3250 nmol/min

Q: And the Activity [30]?
A: 38 nmol/min
